PRMT1 FP inh: inhibitors of human PRMT1 | inhibition, % at 2.79 µM | AID 652257 | recombinant PRMT1, activity-based probe fluorescence polarization | 370,000 tested, 1.3% active;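 active means inhibition above about 21% made by adding two undisclosed values, limit read from the data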
Fam108B counter: Fam108B inhibition, counter-screen for RBBP9 inhibitors; recombinant Fam108B, FP-Rh probe fluorescence polarization; inhibition, % at 9.51 µM; 300,000 tested, 0.33% active; AID 1947;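 active means inhibition above the screen mean inhibition plus 3 SD, computed separately per campaign, cut at about 18% in these data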;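 further: inhibitors lower polarization as less probe binds the enzyme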
PAD4 FP inh: PAD4 (human) enzyme inhibition; Q9UM07; recombinant PAD4, RCA probe fluorescence polarization; inhibition, % at 6.36 µM; 330,000 tested, 0.41% active; AID 485272;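 active means percent inhibition above a cutoff equal to the mean of all tested compounds plus 3 SD, cut at about 15% in these data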;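 further: 0% = PAD4 with RCA probe and DMSO and 100% = probe without PAD4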
Target sequence (Q9UM07 whole entry, looked up): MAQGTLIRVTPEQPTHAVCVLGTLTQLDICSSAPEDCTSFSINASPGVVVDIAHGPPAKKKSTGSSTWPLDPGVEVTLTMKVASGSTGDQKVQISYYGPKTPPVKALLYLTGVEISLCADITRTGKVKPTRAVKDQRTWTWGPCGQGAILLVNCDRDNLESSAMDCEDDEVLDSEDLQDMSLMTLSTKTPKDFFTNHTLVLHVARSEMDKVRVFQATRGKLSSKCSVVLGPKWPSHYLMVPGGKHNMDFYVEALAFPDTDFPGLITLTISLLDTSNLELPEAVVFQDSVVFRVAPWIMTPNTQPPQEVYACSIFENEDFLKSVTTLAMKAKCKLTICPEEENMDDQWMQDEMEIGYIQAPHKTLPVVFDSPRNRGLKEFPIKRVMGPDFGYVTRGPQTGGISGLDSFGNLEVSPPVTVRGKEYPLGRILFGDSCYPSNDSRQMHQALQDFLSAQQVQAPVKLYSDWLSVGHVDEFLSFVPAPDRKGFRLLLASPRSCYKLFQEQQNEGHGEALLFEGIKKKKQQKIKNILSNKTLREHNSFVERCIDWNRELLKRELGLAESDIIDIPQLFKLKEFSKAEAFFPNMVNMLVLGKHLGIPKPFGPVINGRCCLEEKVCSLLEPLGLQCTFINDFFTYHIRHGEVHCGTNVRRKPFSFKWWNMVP
PME-1 inh: PME-1 (human) inhibition; Q9Y570; recombinant PME-1, FP-Rh probe fluorescence polarization; inhibition, % at 5.9 µM; 320,000 tested, 0.53% active; AID 2130;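 active means inhibition above the campaign mean of all compounds plus 3 SD, cut at about 26% in these data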;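 further: competitive labeling of PME-1 active site by serine hydrolase directed probe; 0% = PME-1 with DMSO and 100% = wells lacking PME-1 enzyme; inhibitors block probe labeling so polarization falls and inhibition rises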
RBBP9 inhibitor: human RBBP9 hydrolase inhibition; O75884; recombinant RBBP9, FP-Rh probe fluorescence polarization; inhibition, % at 7.94 µM; 220,000 tested, 0.2% active;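 active means inhibition above the campaign mean of all tested compounds plus 3 SD, cut at about 14% in these data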;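 further: plate controls were DMSO wells with RBBP9 for no effect and wells lacking RBBP9 protein for full effect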
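System: RBBP9 protein | Quantity: 2.5 µM RBBP9 dispensing solution, before mixing | Reagent: FP-Rh probe, 375 nM dispensing solution | Timing: Enzyme-compound preincubation 30 min, then probe labeling 45 min, 25 °C | Measured by: Fluorescence polarization | Read-out: % inhibition | Replication: One well per compound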
GSTO1 inh: blocks human GSTO1 in RBBP9 counter-screen. recombinant GSTO1, activity-based probe fluorescence polarization. P78417. inhibition, % at 5.96 µM. 300,000 tested, 1.1% active;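 active means inhibition above the campaign mean inhibition plus 3 SD, cut at about 35% in these data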;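 further: 0% = GSTO1-1 with DMSO and 100% = wells lacking GSTO1-1 enzyme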
GSTO1 inh conf: GSTO1 (human) inhibition, confirmation | shares compounds with GSTO1 inh | recombinant GSTO1, probe fluorescence polarization | inhibition, % at 5.96 µM | 2,400 tested, 54% active | AID 2176;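 active means inhibition above the primary screen's cutoff, its mean inhibition plus 3 SD, cut at about 35% in these data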;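 further: loss of polarization as inhibitors block binding of rhodamine sulfonate ester activity probe; 0% = GSTO1 with DMSO and 100% = wells lacking GSTO1 enzyme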
Active calls of the source: *; ! = repeats disagree. This is a sample that favours compounds with a hit; in the whole collection about 2.3% have one here.

What do the screens show for `Clc1cccc(C2Nc3cccc4cccc(c34)N2)c1Cl`?
PRMT1 FP inh: 17; Fam108B counter: 9; PAD4 FP inh: -5; PME-1 inh: -5; GSTO1 inh: 14

Results for O=c1c(O)c(-c2ccc(O)c(O)c2)oc2cc(O)cc(O)c12 ?
PRMT1 FP inh: 15; Fam108B counter: 14; PAD4 FP inh: -8; PME-1 inh: 14; GSTO1 inh: 57*; GSTO1 inh conf: 66*

How did O=C(N/N=C/c1ccc(O)c(O)c1)c1cccc(S(=O)(=O)N2CCCC2)c1 do in these assays?
PRMT1 FP inh: 3; Fam108B counter: 4; PAD4 FP inh: 6; PME-1 inh: -8; GSTO1 inh: 67*; GSTO1 inh conf: 4

Results for O=C1C(NS(=O)(=O)c2ccc(Cl)cc2)=C(N2CCCCC2)C(=O)c2ccccc21 ?
PRMT1 FP inh: 3; Fam108B counter: 8; PAD4 FP inh: -11; PME-1 inh: 7; RBBP9 inhibitor: -8; GSTO1 inh: 48*; GSTO1 inh conf: 27

What do the screens show for `O=C(Cc1csc(-c2cccc(Cl)c2)n1)Nc1cccc(S(=O)(=O)NC2=NCCC2)c1`?
PRMT1 FP inh: 0; Fam108B counter: 1; PAD4 FP inh: -5; PME-1 inh: -3; GSTO1 inh: -13

Results for CC[C@H](C)/C=C/C1=CC2=C(Cl)C(=O)[C@@]3(C)OC(=O)C(C(=O)[C@H](C)[C@@H](C)O)=C3C2=CO1 ?
Fam108B counter: 5; PAD4 FP inh: 8; PME-1 inh: -4; GSTO1 inh: 47*; GSTO1 inh conf: 32

What do the screens show for `O=C(O)c1ccc2c(c1Sc1ccccc1)C(=O)c1ccccc1C2=O`?
PRMT1 FP inh: 6; Fam108B counter: 5; PAD4 FP inh: 0; PME-1 inh: 6; RBBP9 inhibitor: -2; GSTO1 inh: 12

How did C[C@H]1COc2cc(NCCCN3CCOCC3)ccc2S(=O)(=O)N1 do in these assays?
PRMT1 FP inh: -1

Results for Cc1ccc(NC(=O)CC2SC(=O)N(c3ccccc3)C2=O)cc1 (centres undefined) ?
PRMT1 FP inh: 14; Fam108B counter: -4; PAD4 FP inh: -7; PME-1 inh: -5; RBBP9 inhibitor: -3; GSTO1 inh: -38

What do the screens show for `O=C(c1ccccc1)c1coc2c1C(=O)c1ccccc1C2=O`?
PRMT1 FP inh: 14; Fam108B counter: 7; PAD4 FP inh: -10; PME-1 inh: 6; RBBP9 inhibitor: -8; GSTO1 inh: 60*; GSTO1 inh conf: 39*

What do the screens show for `COc1cccc(-n2ccnc2SCC(=O)Nc2nccs2)c1`?
PRMT1 FP inh: 0; Fam108B counter: 1; PAD4 FP inh: -1; PME-1 inh: 3; RBBP9 inhibitor: -2; GSTO1 inh: 2

Results for COc1cc(OC)cc(-c2nc(-c3ccccc3OC)no2)c1 ?
PRMT1 FP inh: 0; Fam108B counter: -3; PAD4 FP inh: 3; PME-1 inh: -3; RBBP9 inhibitor: 6; GSTO1 inh: 53*; GSTO1 inh conf: 6

What do the screens show for `O=S(=O)(c1cc(Cl)ccc1Br)N1CCCCC1`?
PRMT1 FP inh: -1; Fam108B counter: -1; PAD4 FP inh: -4; PME-1 inh: 4; RBBP9 inhibitor: 6; GSTO1 inh: 3

How did O=c1cc(-c2ccc(O)c(O)c2)oc2cc(O)cc(O)c12 do in these assays?
PRMT1 FP inh: 4; Fam108B counter: 8; PAD4 FP inh: 1; PME-1 inh: -17; GSTO1 inh: 50*; GSTO1 inh conf: 47*

What do the screens show for `Cc1ccc(-n2c(SCC(=O)Nc3ccc4c5c(cccc35)CC4)nc(O)cc2=O)cc1`?
PRMT1 FP inh: 1; Fam108B counter: -6; PAD4 FP inh: -3; PME-1 inh: -12; RBBP9 inhibitor: -11; GSTO1 inh: -1

What do the screens show for `Cc1ccc(Cl)cc1NC(=O)CCC(=O)O`?
PRMT1 FP inh: -5; Fam108B counter: 3; PAD4 FP inh: -3; PME-1 inh: 2; RBBP9 inhibitor: -7; GSTO1 inh: 64*; GSTO1 inh conf: 7

What do the screens show for `O=C(NCc1ccc2c(c1)OCO2)c1nnc(Cc2ccc(Cl)cc2)o1`?
PRMT1 FP inh: -2; Fam108B counter: -6; PAD4 FP inh: -2; PME-1 inh: 6; RBBP9 inhibitor: 1; GSTO1 inh: 59*; GSTO1 inh conf: 1

How did COc1ccccc1N(/N=C1\Sc2ccccc2C1=O)C(C)=O do in these assays?
PRMT1 FP inh: 1; Fam108B counter: 6; PAD4 FP inh: -15; PME-1 inh: 0; RBBP9 inhibitor: -8; GSTO1 inh: 44*; GSTO1 inh conf: 75*

How did COc1ccccc1-c1nnc(NC(=O)C(C)SC2=NCCS2)s1 (centres undefined) do in these assays?
PRMT1 FP inh: 7; Fam108B counter: -1; PAD4 FP inh: 11; PME-1 inh: -6; RBBP9 inhibitor: -14; GSTO1 inh: 48*; GSTO1 inh conf: 62*

Results for CCCCn1c(N)c(N(CC(C)C)C(=O)C2CCN(C(=O)c3ccc(F)cc3)CC2)c(=O)[nH]c1=O ?
PRMT1 FP inh: -4; Fam108B counter: 2; PAD4 FP inh: 0; PME-1 inh: -2; GSTO1 inh: 7

What do the screens show for `COc1ccc2nc(Nc3sc4c(c3C(N)=O)CCCC4)sc2c1`?
PRMT1 FP inh: 45*; Fam108B counter: 4; PAD4 FP inh: -57; PME-1 inh: 24; RBBP9 inhibitor: -4; GSTO1 inh: 42*; GSTO1 inh conf: 25

How did COC(=O)CCC(=O)OC1(C)C(=O)C=C2C=C3CCCN3C=C2C1=O (centres undefined) do in these assays?
PRMT1 FP inh: 2; Fam108B counter: 9; PAD4 FP inh: -9; PME-1 inh: 1; GSTO1 inh: 38*; GSTO1 inh conf: 10

Results for C/C(=N/NC(=O)CSCc1ccc(Cl)cc1)c1cccc(NC(=O)c2ccccc2)c1 ?
PRMT1 FP inh: 8; Fam108B counter: -1; PAD4 FP inh: 0; PME-1 inh: -6; RBBP9 inhibitor: 6; GSTO1 inh: 2

Results for Cc1oc2c(c1C(=O)NCc1cccnc1)C(=O)c1ccccc1C2=O ?
Fam108B counter: 1; PAD4 FP inh: 10; PME-1 inh: 1; RBBP9 inhibitor: 2; GSTO1 inh: 60*; GSTO1 inh conf: 48*

How did S=c1[nH]c(-c2ccccc2)cn1-c1ccccc1 do in these assays?
PRMT1 FP inh: 14; Fam108B counter: -4; PAD4 FP inh: 2; PME-1 inh: 8; GSTO1 inh: -5

How did COCc1nc2ccccc2n1CCc1ccccc1 do in these assays?
PRMT1 FP inh: -1; Fam108B counter: -3; PAD4 FP inh: -3; PME-1 inh: -3; GSTO1 inh: 40*; GSTO1 inh conf: 5

How did Cc1ccc(C)c(S(=O)(=O)N2CCN(C(=O)Cc3c(F)cccc3Cl)CC2)c1 do in these assays?
PRMT1 FP inh: 3; Fam108B counter: 2; PAD4 FP inh: -4; PME-1 inh: 4; GSTO1 inh: 0

What do the screens show for `COc1ccc2c(c1)sc(N)[n+]2Cc1cc(C)cc2cccnc12`?
PRMT1 FP inh: 2; Fam108B counter: -3; PAD4 FP inh: -3; PME-1 inh: 11; RBBP9 inhibitor: -8; GSTO1 inh: 2
